Screening results as filed in PubChem BioAssay.
Myeloid diff 2: induction of myeloid progenitor differentiation, primary screen, cell-based, flow cytometry, MLPCN library | AID 624256, 2012 | 360,000 tested, 1% active | ER-HoxA9 myeloid progenitors, lysozyme-GFP differentiation | calls only at 10 µM;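 active = normalized GFP-positive differentiation at or above the plate's own cutoff, the solvent-only control mean plus 3 SD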;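 also: cells exposed to compound for four days before flow analysis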
Rce1 inhib: yeast Rce1p protease inhibitors, primary screen, biochemical, fluorescence, cell-free homogeneous. yeast membranes, quenched prenylated peptide cleavage fluorescence. calls only. 290,000 tested, 0.27% active. AID 2563, 2010;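 active = fall in fluorescence gain of 50% or more versus controls, with final raw signal at or below 3038400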;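 also: plate controls were neutral control wells for no effect and wells lacking membranes for full effect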
GRK2 aptamer HTS: compounds blocking aptamer binding on GRK2 – biochemical, human GRK2, bead flow cytometry, HTS, primary screen. Beta-adrenergic receptor kinase 1 (Homo sapiens), P25098. FAM-aptamer displacement from GRK2. inhibition of aptamer binding, % at 10 µM. 330,000 tested, 0.59% active. AID 488847, 2010;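 active = inhibition of aptamer binding above 40%, roughly 3 SD of noise, on plates passing a quality check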;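 also: median bead fluorescence of bound FAM aptamer so fluorescent compounds give negative values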
Rin1 Abl inh: inhibitors of Rin1-Abl protein binding, primary screen, biochemical, TR-FRET; inhibition, % at 7.35 µM; 360,000 tested, 0.4% active; in the data active = inhibition above about 5%, passing the limit was not always enough
Target sequence (P00519 whole entry, looked up): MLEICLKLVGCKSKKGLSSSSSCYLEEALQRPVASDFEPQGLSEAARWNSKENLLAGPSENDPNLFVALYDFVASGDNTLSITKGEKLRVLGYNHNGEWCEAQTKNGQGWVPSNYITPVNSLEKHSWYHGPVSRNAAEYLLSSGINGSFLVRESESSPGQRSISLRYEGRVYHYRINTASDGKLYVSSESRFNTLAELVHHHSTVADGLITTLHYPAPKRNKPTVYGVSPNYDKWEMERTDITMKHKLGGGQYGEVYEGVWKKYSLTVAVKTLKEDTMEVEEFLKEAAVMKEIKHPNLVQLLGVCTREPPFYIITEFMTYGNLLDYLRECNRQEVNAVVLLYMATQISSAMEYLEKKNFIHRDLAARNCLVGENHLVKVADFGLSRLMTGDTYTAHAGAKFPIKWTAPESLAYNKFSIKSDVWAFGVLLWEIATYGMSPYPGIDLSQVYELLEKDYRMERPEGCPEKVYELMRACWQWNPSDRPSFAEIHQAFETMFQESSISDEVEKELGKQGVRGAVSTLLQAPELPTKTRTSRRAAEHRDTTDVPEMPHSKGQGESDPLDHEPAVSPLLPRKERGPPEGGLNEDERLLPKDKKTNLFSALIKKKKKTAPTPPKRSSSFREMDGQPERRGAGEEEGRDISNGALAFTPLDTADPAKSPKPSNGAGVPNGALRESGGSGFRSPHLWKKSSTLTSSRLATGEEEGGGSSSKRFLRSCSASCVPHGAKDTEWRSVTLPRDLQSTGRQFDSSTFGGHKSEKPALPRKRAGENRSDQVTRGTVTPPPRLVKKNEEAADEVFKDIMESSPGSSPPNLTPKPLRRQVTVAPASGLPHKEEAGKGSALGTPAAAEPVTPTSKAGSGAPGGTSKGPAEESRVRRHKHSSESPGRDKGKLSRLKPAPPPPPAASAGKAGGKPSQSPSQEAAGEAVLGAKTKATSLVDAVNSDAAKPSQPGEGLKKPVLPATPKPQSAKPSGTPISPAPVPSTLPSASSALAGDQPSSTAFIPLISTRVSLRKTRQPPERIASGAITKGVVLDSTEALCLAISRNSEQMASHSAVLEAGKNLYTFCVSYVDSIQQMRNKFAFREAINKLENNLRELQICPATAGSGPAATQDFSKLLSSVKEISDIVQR
Target sequence (Q13671 whole entry, looked up): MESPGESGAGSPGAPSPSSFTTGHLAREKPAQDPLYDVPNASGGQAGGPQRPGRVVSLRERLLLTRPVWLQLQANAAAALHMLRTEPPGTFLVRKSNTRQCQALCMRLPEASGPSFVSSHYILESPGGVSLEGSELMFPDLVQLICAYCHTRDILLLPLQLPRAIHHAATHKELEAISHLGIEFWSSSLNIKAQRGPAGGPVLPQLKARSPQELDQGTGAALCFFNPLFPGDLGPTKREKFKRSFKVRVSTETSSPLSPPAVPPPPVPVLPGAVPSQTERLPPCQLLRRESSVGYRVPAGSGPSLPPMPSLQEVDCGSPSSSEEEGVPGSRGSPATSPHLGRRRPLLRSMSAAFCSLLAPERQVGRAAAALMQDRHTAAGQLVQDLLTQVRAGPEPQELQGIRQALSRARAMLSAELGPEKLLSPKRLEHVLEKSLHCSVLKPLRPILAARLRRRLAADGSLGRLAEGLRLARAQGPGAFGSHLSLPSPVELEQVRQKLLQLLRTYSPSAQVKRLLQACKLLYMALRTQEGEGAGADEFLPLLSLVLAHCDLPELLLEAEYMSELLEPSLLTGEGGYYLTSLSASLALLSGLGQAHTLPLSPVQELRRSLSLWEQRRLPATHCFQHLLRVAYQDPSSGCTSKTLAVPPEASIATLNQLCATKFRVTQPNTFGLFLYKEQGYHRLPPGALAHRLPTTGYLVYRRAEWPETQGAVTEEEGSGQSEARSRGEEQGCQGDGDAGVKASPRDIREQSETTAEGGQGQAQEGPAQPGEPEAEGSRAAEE
SKN-1 inh: suppressors of acrylamide-induced Pgst-4::GFP reporter in worms, primary screen, SKN-1 inhibitor project, whole organism, uHTS, GFP/RFP fluorescence ratio, strain VP596; 360,000 tested, 0.49% active; C. elegans VP596 Pgst-4::GFP/RFP ratio, 24 h; inhibition, % at 21.8 µM; AID 624304, 2012;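 active = interference check ratio from 0.5 to 1.5 plus GFP to RFP signal ratio inhibition reaching or exceeding a fixed threshold, cut at about 30% in these data, passing the limit was not always enough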
T cell HTS: modulators of CD8 T cell-vesicle binding, primary screen, mouse 2C CD8+ T cells, flow cytometry | 2C CD8+ T cell-vesicle binding; hits give low values | response (vesicle binding), % at 7 µM | 330,000 tested, 0.068% active;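 active = response, share of CD8 T cells binding vesicles, and their 90th percentile fluorescence all below set limits, cut at about 80% in these data, passing the limit was not always enough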;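 also: values below 100% mean blocked vesicle binding to the CD8+ T cells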
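Material: murine 2C transgenic CD8+ T lymphocytes / Also added: QL9-peptide-loaded Drosophila micro-vesicles bearing Ld, ICAM-1 and B7-1 / Schedule: binding step 1.5 h, 37 °C, antibody labelling 20 min, ice / Signal: flow cytometry, PE anti-B7-1 (FL2) versus Alexa647 anti-CD8 (FL8), PFA-fixed / Evaluation: percent CD8+ FL2 mean versus row control / Benchmarks: naked versus QL9-loaded vesicles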
Starred values were filed as active, the others as inactive; i = inactive; . = no result given; + = active, no number; ! = not confirmed by another sample. Only some compounds are listed: those with a hit (about 2.6% of all), similar ones and a draw of the others.

SMILES	Myeloid diff 2	Rce1 inhib	GRK2 aptamer HTS	Rin1 Abl inh	SKN-1 inh	T cell HTS
O=C(NCC1CCCCC1)C1CCCN(C(=O)NC2CCCCC2)C1 (centres undefined)	i	i	1.0	5.4	-10.3	i
O=C(CSc1ccsc1[N+](=O)[O-])N1CCN(c2ccccc2)CC1	i	i	1.0	-2.9	7.1	450.9
COC(=O)c1ccccc1COn1c(=O)c[n+]([O-])c2ccccc21	+	i	0.0	-6.7	22.3	332.3
CC[C@@H]1C(c2ccc(F)cc2)=NN(c2ccc(Br)cc2)[C@H]1C(=O)N1CCOC1=O	i	.	2.0	0.2	30.7	.
Cc1ccccc1NC(=O)Nc1c(C)n(C)n(-c2ccccc2)c1=O	i	i	0.0	1.8	6.2	223.7
Cc1ccccc1/C=N/n1c(-c2cc(-c3ccccc3)n[nH]2)n[nH]c1=S	i	i	1.0	0.0	-5.0	139.5
CC1=C(C(=O)N2CCOCC2)CC(CC(=O)NCCCCc2ccccc2)C(=O)N1CCCN1CCCC1=O (centres undefined)	i	.	.	-1.4	1.2	.
Cc1ccc2nc3c(cc(C#N)c(=N)n3Cc3cccnc3)c(=O)n2c1	.	i	7.0	.	.	120.4
CCOC(=O)/C=C1/SCC(=O)N1CC(=O)Nc1cccc(F)c1	i	.	4.0	4.8	-6.5	343.2
COc1ccc(NS(=O)(=O)c2cc([N+](=O)[O-])ccc2N/N=C\c2c(C)[nH]c3ccccc23)cc1	+	i	0.0	-3.0	25.4	217.3
CC(=O)N1c2ccc3ccccc3c2C(C)CC12CCCCC2 (centres undefined)	i	i	0.0	1.4	16.2	174.8
CCN(CC(=O)Nc1cc(Cl)ccc1C)C(=O)CC1CCCC1	i	.	1.0	1.4	4.9	178.5
Cc1c(Cl)cccc1NC(=O)NN1CCN(C)CC1	+	i	5.0	0.4	-36.1	338.9
O=C(NCc1cccnc1)c1csc([C@H]2C[C@H](O)[C@@H](CO)O2)n1	i	.	.	-5.9	14.4	.
CCN(CC)c1ccc(/C=C2/C(=O)c3ccc(C(=O)O)cc3C2=O)cc1	i	.	1.0	-4.5	52.0*	640.2
N#CC1CC(c2ccc([N+](=O)[O-])cc2)=NN1c1ccc([N+](=O)[O-])cc1 (centres undefined)	+	i	16.0	1.3	4.4	233.5
O=C(Nc1nccs1)c1ccc(-c2ccccc2Cl)o1	.	.	2.0	-1.7	52.7*	283.2
Cc1nn(CC(C)C)c(Cl)c1C(=O)N(C)CC(=O)Nc1c(Cl)cccc1Cl	+	i	0.0	-1.4	-0.8	638.1
O=C(c1c(F)cccc1Cl)N(Cc1ccco1)C1CCS(=O)(=O)C1 (centres undefined)	i	.	.	1.4	10.4	.
Cc1cc(C)n(CC(C)NCc2cn[nH]c2-c2cccc3ccccc23)n1 (centres undefined)	i	i	0.0	-0.9	-3.3	150.3
CC[C@]12c3[nH]c4cc(CCC(=O)N(C)C)ccc4c3CCN1C(=O)[C@@H](CC(=O)NCCc1ccccn1)C[C@@H]2C(=O)N1CCN(C(=O)c2ccco2)CC1	+	.	0.0	-2.4	-3.6	.
O=c1c[n+]([O-])c2ccccc2n1OCc1ccccn1	+	i	10.0	-0.5	18.8	231.8
Cn1c(SCC(=O)Nc2ccc(Br)cn2)nnc1C1CC1	i	i	1.0	-1.0	19.0	73.6
O=C(NCc1cccs1)c1csc([C@@H]2O[C@H](CO)[C@H](O)[C@H](O)[C@H]2O)n1	i	.	.	-1.6	42.7*	.
O=C(Nc1ccccc1)Nc1sccc1-c1nc2ccccc2s1	i	i	0.0	-1.6	23.2	i
SMILES	Myeloid diff 2	Rce1 inhib	GRK2 aptamer HTS	Rin1 Abl inh	SKN-1 inh	T cell HTS
CCOc1ccc(N2C(=O)CC(NNc3nc4ccccc4s3)C2=O)cc1 (centres undefined)	i	i	0.0	0.9	-7.0	163.9
CCSc1nnc(-c2ccc(Cl)cc2Cl)o1	i	i	2.0	-0.9	66.8*	557.2
Nc1cccc2cc(S(=O)(=O)O)ccc12	i	.	.	1.0	51.0*	.
Cc1cc(C)c(NC(=O)CN(C)C(=O)C2CC(=O)N(c3cccc4ccccc34)C2)c(C)c1 (centres undefined)	i	.	3.0	0.4	-10.6	241.7
CC(NS(=O)(=O)c1ccc(Cl)cc1)C(=O)OCC(=O)Nc1ccc(N(C)C)cc1 (centres undefined)	i	.	.	3.6	-5.1	.
COc1cc2ccccc2cc1C(=O)N(CCN(C)C)c1nc2ccc(C)cc2s1	i	+	0.0	5.1	-4.2	396.2
CCCCCCn1c(=O)n2n(c1=O)[C@@H]1CN(S(=O)(=O)c3ccc(C)cc3)C[C@]1(O)[C@@H](OC(=O)NCc1ccc(OC)c(OC)c1)C2	i	.	.	-0.9	-1.9	.
Cn1c(=O)c(C(=O)NCCO)c(O)c2ccccc21	i	+	1.0	-0.1	-20.0	352.3
N#C/C(=C/C1=C(N2CCOCC2)C(=C/c2ccc(Cl)cc2)/CC1)C(=O)Nc1ccccc1F	+	.	.	1.4	43.9*	.
C=CCN1C(=O)CS/C1=C(\C#N)S(=O)(=O)c1ccc(C)cc1	i	i	0.0	-1.7	33.8*	258.8
CC(=O)Nc1cccc(OCC(=O)NS(=O)(=O)c2ccc(Cl)cc2)c1	i	i	5.0	-1.2	35.4*	279.7
CCOC(=O)C1=C(CCc2ccccc2)NC(=O)NC1c1ccc(Br)cc1 (centres undefined)	i	i	0.0	2.4	-1.0	134.4
Cc1nnn(-c2nonc2N)c1C(=O)N/N=C/c1ccccc1O	i	i	0.0	-2.0	-0.2	305.3
COc1ccc(S(=O)(=O)N2CC(C)N(C(=O)N(C)C)C2C)cc1 (centres undefined)	i	i	0.0	-0.7	12.4	206.0
C[C@@H]1CN([C@H](C)CO)C(=O)CCCn2cc(nn2)CO[C@H]1CN(C)C(=O)Nc1cccc2ccccc12	i	.	.	1.1	-4.0	.
NC(=O)c1sc2nc(-c3ccccc3)c3c(c2c1N)CCCC3	+	i	6.0	-3.7	14.2	375.7
CNc1c2c(nn1C)CCCC2	+!	i	1.0	0.0	0.5	.
Cc1cccc(-c2oc3ccccc3c2C#CCCO)c1	i	+	6.0	1.3	14.7	607.4
C=CCn1c(=O)c2ccccc2n2nnc(C(=O)OCC)c12	i	i	6.0	0.8	-1.1	420.7
O=C(O)c1cnn2c(-c3ccc(F)cc3)ccnc12	i	i	2.0	3.9	-7.3	203.9
Cc1cccc(OCCn2nnc3ccccc32)c1C	i	i	0.0	-0.6	-23.2	156.1
COc1cccc2sc3ccc(C#CC4(O)CCCCC4)cc3c(=O)c12	i	+	3.0	0.3	25.2	222.7
